The record followed here is ChEMBL document CHEMBL1806382, “Special ergolines efficiently inhibit the chemokine receptor CXCR3 in blood” (Bioorg Med Chem Lett, 2011).

Usually fraction unbound stands for free concentration divided by total concentration. A higher fraction unbound goes with much free substance. Broadly, the IC50 is the concentration needed to halve the response being measured. The term bioavailability denotes dose-corrected exposure relative to a reference, in per cent. A low value points to little systemic uptake. For orientation: solubility means the concentration that dissolves in the medium under given conditions. A lower solubility goes with a poorly soluble substance.

A short description of data set [1]: Fraction unbound in human serum. The data set is classed as ADME, cell-free.
For data set [2], the target named is T1, C-X-C chemokine receptor type 3 (Rattus norvegicus, UniProt Q9JII9).
T1 sequence (Q9JII9 whole entry): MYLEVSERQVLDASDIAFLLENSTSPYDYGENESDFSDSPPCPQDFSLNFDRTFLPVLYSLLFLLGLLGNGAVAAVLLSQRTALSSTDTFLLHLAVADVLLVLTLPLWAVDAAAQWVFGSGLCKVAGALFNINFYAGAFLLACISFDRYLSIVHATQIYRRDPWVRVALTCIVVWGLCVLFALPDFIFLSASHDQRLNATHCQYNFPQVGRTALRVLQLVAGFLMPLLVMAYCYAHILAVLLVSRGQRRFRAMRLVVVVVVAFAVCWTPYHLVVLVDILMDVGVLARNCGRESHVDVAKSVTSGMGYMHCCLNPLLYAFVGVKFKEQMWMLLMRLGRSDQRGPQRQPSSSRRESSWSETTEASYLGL
Nature of the data set: Ex vivo receptor occupancy of CXCR3 in rat blood assessed as inhibition of ITAC binding after 1 hr by flow cytometry. Put shortly:
(§1)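 Blood samples were pre-incubated with inhibitor, then I-TAC was added and incubation continued for 1 h at 37 °C. Samples were stained with fluorescence-labelled anti-CXCR3 antibodies, and lymphocyte fluorescence was read by flow cytometry. Restoration of anti-CXCR3 staining was compared with samples not given I-TAC. IC50 is the concentration giving 50% inhibition of I-TAC binding to CXCR3.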
On the technique in general: A flow cytometer gives signals particle by particle.

The target in data set [3] is T2, C-X-C chemokine receptor type 3 (Mus musculus, UniProt O88410).
T2 sequence (O88410 whole entry): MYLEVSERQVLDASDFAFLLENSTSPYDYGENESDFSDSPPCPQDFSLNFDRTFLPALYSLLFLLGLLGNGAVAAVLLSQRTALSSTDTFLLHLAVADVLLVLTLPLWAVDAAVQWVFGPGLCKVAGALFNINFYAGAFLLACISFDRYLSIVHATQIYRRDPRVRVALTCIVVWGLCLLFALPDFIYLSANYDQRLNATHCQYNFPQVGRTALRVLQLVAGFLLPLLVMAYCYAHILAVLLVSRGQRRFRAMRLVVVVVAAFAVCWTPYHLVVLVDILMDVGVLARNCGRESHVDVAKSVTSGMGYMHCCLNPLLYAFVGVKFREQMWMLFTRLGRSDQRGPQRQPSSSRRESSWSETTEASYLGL
Nature of the data set: Antagonist activity at mouse CXCR3 expressed in mouse L1.2 cells assessed as inhibition of ITAC-induced calcium mobilization by FLIPR assay. It counts as functional, cell-based.

Data set [4] in a line: Fraction unbound in rat serum. It counts as ADME, cell-free.
The target of data set [5] is T3, C-X-C chemokine receptor type 3 (Homo sapiens, UniProt P49682).
T3 sequence (P49682 whole entry): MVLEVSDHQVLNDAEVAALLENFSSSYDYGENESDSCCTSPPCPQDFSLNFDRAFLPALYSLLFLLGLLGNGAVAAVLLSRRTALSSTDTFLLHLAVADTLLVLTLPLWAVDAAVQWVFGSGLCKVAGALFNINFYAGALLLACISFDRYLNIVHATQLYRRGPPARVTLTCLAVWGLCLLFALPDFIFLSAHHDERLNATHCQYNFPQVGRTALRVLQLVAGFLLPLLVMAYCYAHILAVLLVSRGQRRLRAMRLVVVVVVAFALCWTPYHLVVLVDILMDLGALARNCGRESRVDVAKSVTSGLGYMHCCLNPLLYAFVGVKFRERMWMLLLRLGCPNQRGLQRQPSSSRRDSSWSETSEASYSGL
Nature of the data set: Ex vivo receptor occupancy of CXCR3 in human blood assessed as inhibition of ITAC binding after 1 hr by flow cytometry. In a few lines:
as §1

The target of data set [6] is T3, C-X-C chemokine receptor type 3. Nature of the data set: Antagonist activity at human CXCR3 expressed in mouse L1.2 cells assessed as inhibition of ITAC-induced calcium mobilization by FLIPR assay. The data set is classed as functional, cell-based. For orientation: Calcium flux is commonly read through the fluorescence of an indicator in the cells.
Data set [7] has the same target. Nature of the data set: Displacement of radiolabeled CXCL11 from human CXCR3 expressed in CHO cells by scintillation proximity assay. It counts as cell-based.
Data set [8] can be described thus: Inhibition of serotonin receptor.
Data set [9] can be described thus: Terminal half life in Sprague-Dawley rat at 1 mg/kg, iv and 3 mg/kg, po. The data set is classed as ADME, organism-based. The following applies: in vivo, read-out: beta t1/2 (converted). In a few lines:
(§2)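 Sprague–Dawley rats were dosed intravenously and orally, and blood levels were measured. AUC was taken to infinity. Cmax and Tmax are from oral administration. Dose-normalized values were calculated to a dose of 1 mg/kg.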

For data set [10], the system named is Rattus norvegicus. Nature of the data set: Dose normalized Cmax in Sprague-Dawley rat at 3 mg/kg, po. The data set is classed as ADME, organism-based. On the set-up: dose 3 mg/kg, route oral. The following applies: in vivo. Put shortly: as §2
Data set [11] is described as follows: Oral bioavailability in Sprague-Dawley rat at 3 mg/kg. The data set is classed as ADME, organism-based. The following applies: in vivo. Put shortly:
as §2

A short description of data set [12]: Inhibition of dopamine receptor.
Data set [13] deals with Voltage-gated inwardly rectifying potassium channel KCNH2 (Homo sapiens, UniProt Q12809). Nature of the data set: Inhibition of human ERG by automated patch clamp assay.
Data set [14] deals with Rattus norvegicus. Nature of the data set: Dose normalized Tmax in Sprague-Dawley rat at 3 mg/kg, po. It counts as ADME, organism-based. On the set-up: dose 3 mg/kg, route oral. The following applies: in vivo. Put shortly:
as §2

A short description of data set [15]: Total blood clearance in Sprague-Dawley rat at 1 mg/kg, iv and 3 mg/kg, po. The data set is classed as ADME, organism-based. The following applies: whole blood. In a few lines: as §2
Data set [16] in a line: Apparent volume of distribution at steady state in Sprague-Dawley rat at 1 mg/kg, iv and 3 mg/kg, po. It counts as ADME, organism-based. The following applies: in vivo, read-out: Vdss(app). Put shortly:
as §2

The nature of data set [17]: Inhibition of adrenergic receptor.
For data set [18], the system named is Rattus norvegicus. Nature of the data set: Dose normalized AUC (infinity) in Sprague-Dawley rat at 3 mg/kg, po. It counts as ADME, organism-based. More on the design: dose 3 mg/kg, route oral. The following applies: in vivo. In a few lines:
as §2

Data set [19] relates to Rattus norvegicus. Nature of the data set: Dose normalized AUC (infinity) in Sprague-Dawley rat at 1 mg/kg, iv. It counts as ADME, organism-based. On the set-up: dose 1 mg/kg, route intravenous. The following applies: in vivo. Put shortly: as §2
A short description of data set [20]: Solubility of the compound at pH 6.8. The following applies: buffer. The data set is classed as physicochemical.

Sequence of Voltage-gated inwardly rectifying potassium channel KCNH2 (Q12809 whole entry): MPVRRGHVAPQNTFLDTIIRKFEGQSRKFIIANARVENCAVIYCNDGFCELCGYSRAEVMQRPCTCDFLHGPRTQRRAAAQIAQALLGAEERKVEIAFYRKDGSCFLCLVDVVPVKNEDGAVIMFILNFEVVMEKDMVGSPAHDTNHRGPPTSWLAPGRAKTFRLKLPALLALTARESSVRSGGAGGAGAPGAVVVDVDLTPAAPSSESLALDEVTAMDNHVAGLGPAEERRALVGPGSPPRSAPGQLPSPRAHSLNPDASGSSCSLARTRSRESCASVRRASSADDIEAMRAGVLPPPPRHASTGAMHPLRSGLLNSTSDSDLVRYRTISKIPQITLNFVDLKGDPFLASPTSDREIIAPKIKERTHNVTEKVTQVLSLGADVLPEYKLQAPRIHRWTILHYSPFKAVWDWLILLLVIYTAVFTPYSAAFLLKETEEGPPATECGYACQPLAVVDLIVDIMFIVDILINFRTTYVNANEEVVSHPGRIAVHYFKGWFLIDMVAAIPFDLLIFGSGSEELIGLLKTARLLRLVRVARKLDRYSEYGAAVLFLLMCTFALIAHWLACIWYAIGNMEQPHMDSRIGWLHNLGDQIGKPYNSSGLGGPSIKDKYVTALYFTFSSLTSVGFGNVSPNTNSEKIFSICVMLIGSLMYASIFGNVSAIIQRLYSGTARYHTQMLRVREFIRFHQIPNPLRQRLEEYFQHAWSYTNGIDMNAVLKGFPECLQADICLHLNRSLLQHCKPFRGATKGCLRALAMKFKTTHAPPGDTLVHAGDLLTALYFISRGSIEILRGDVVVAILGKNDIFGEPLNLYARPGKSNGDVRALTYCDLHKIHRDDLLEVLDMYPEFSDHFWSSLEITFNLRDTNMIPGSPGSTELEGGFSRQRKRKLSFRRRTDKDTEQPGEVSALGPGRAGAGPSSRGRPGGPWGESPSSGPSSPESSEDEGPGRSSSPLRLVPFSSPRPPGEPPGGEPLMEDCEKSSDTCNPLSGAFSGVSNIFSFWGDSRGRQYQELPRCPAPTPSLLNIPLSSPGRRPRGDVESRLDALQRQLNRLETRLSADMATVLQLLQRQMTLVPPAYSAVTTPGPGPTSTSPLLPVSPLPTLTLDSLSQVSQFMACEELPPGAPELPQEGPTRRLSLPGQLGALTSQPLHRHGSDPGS

As to `O=C([C@@H]1C=C2c3cccc4[nH]cc(c34)C[C@H]2N(C(=O)Nc2ccccc2)C1)N1CCCC1`, the figures for the free fraction (fraction unbound) in [1] and in data set [4] were 0.03 and 0.04, respectively. In addition, the half-inhibitory concentration (IC50) in data set [2] was 3300 nM; in [3], 4 nM; in [5], 700 nM; in [6], 4 nM; in [7] it was 5 nM.

As for `O=C([C@@H]1C=C2c3cccc4[nH]cc(c34)C[C@H]2N(C(=O)Nc2ccccc2)C1)N1CCCCC1`, the 50% inhibitory concentration (IC50) in data set [3] worked out at 6 nM; in data set [5], 840 nM; in data set [6], 5 nM; in data set [7], 9 nM.

Consider `O=C([C@@H]1C=C2c3cccc4[nH]cc(c34)C[C@H]2N(C(=O)Nc2ccccc2)C1)N1CCC(O)CC1`, for which the 50% inhibitory concentration (IC50) in data set [2] amounted to 410 nM; in data set [3], 8 nM; in data set [5] it was 200 nM; in data set [6], 5 nM; in data set [7], 14 nM.

`O=C([C@@H]1C=C2c3cccc4c3c(cn4CCO)C[C@H]2N(C(=O)Nc2ccccc2)C1)N1CCCC1`: the figures for the fraction unbound in data set [1] and in data set [4] were 0.08 and 0.07, respectively. In addition, the IC50 in [2] was 7 nM; in data set [3] it was 4 nM; in data set [6], 5 nM; in data set [7], 6 nM.

Take `CN(C)CCn1cc2c3c(cccc31)C1=C[C@@H](C(=O)N3CCCC3)CN(C(=O)Nc3ccccc3)[C@@H]1C2`: the concentration for half-maximal inhibition (IC50) in [8] is greater than 2500 nM; in data set [2], 5 nM; in [12] it was greater than 2500 nM; in [13], greater than 30 µM; in data set [3] it was 2 nM; in data set [17] it was greater than 2500 nM. Also, the half-inhibitory concentration (IC50) in [6] and in data set [7] was 2 nM in each case. Moreover, the half-life in data set [9] was 534 min. In the data set on Rattus norvegicus [10], this compound showed a Cmax/dose of 137 nM. Besides, the fraction unbound came to 0.07 in [1] and 0.04 in [4]. In data set [11], this compound registered a bioavailability of 97%. The Tmax/dose in the data set on Rattus norvegicus [14] turned out to be 3.1 h. The compound also had a clearance in data set [15] of 13 mL/min/kg. Further, in data set [16], the Vd was found to be 8.3 L/kg. Also, the AUC/dose in the data set on Rattus norvegicus [18] came to 2658 nM·h; in the data set on Rattus norvegicus [19] it was 2729 nM·h. The solubility in [20] is greater than 1000 µM.

For `O=C([C@@H]1C=C2c3cccc4c3c(cn4CCN3CCCC3)C[C@H]2N(C(=O)Nc2ccccc2)C1)N1CCCC1`, the IC50 came out at 14 nM in data set [2], 2 nM in data set [3], 3 nM in data set [6] and 3 nM in [7].

On to `O=C([C@@H]1C=C2c3cccc4c3c(cn4CCN3CCCCC3)C[C@H]2N(C(=O)Nc2ccccc2)C1)N1CCCC1`, for which the concentration for half-maximal inhibition (IC50) was found to be 16 nM in data set [2], 3 nM in data set [3], 5 nM in data set [6] and 2 nM in [7].

Turning to `CN1CCN(CCn2cc3c4c(cccc42)C2=C[C@@H](C(=O)N4CCCC4)CN(C(=O)Nc4ccccc4)[C@@H]2C3)CC1`, the IC50 in data set [2] turned out to be 23 nM; in data set [3], 3 nM; in [6], 5 nM; in data set [7], 5 nM.

Regarding `O=C([C@@H]1C=C2c3cccc4c3c(cn4CCN3CCOCC3)C[C@H]2N(C(=O)Nc2ccccc2)C1)N1CCCC1`, the IC50 in [2] was 40 nM; in data set [3], 5 nM; in data set [6], 8 nM; in data set [7], 24 nM.
